The list is not random: actives were taken first. Their share in the collection is about 2.5%.
Platelet DG rel: modulates dense granule release in human platelets | inhibition, %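 (compounds screened at 7.5 µM in platelet-rich plasma)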 | 300,000 tested, 0.22% active | human platelet-rich plasma, SFLLRN dense granule ATP release, luminescence;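 active means mean replicate score, as percent of positive control, at or above 50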
TRPC4 PAM: allosterically enhances the mouse TRPC4 cation channel | Q9QUQ5 | HEK293 TRPC4beta/mu-opioid, DAMGO EC20, Fluo-4 Ca2+ flux; stronger effect = higher value | B-score at 10 µM | 310,000 tested, 0.42% active;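 active means B-score of calcium response area above 5 SD of library B-scores, with initial fluorescence ratio within 5 SD of library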;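 further: B-score of integrated fluorescence ratio over time as area under calcium response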
Target sequence (Q9QUQ5 whole entry, looked up): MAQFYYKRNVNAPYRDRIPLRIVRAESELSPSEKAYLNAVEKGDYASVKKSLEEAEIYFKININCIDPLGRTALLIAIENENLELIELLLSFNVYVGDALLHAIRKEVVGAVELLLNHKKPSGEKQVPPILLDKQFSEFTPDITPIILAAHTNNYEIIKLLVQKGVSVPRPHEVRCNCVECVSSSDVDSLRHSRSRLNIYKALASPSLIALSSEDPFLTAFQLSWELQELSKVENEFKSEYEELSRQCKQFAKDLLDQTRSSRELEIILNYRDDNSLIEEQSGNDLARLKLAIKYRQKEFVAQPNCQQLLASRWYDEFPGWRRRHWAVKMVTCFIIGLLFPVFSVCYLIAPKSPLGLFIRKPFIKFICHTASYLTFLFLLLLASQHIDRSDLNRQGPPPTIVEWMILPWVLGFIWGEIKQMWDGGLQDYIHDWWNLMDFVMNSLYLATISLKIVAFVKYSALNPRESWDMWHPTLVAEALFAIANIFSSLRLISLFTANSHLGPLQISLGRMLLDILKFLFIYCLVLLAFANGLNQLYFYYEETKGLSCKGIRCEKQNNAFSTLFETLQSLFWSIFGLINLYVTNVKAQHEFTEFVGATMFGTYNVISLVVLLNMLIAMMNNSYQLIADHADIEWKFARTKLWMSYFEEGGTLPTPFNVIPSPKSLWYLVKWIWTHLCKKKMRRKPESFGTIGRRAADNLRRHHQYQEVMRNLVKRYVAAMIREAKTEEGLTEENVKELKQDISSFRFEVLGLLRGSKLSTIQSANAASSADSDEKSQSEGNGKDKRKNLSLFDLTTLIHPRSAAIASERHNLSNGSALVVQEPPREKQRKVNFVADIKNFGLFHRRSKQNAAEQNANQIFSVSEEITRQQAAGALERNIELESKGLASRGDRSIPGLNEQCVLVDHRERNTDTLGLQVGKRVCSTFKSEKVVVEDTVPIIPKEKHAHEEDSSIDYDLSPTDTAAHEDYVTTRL
TRPC4 inh: blocks the mouse TRPC4 cation channel; 300,000 tested, 0.39% active; B-score at 10 µM; Q9QUQ5; HEK293 TRPC4beta/mu-opioid, DAMGO-evoked Fluo4 calcium flux; stronger effect = lower value;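 active means B-score over 3 SD under the library average, no early fluorescence shift, positive overall ratio signal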
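Test system – stable TRPC4beta/mu-opioid receptor HEK293 cells · Probe or stimulus – DAMGO, a submaximal dose followed by a maximal one · Dosing – one concentration per compound · Signal – Fluo4 calcium fluorescence by kinetic imaging, 5 s 1 Hz baseline · Evaluation – per-well B score of integrated baseline-normalized Fluo4 ratio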
TRPC6 activator: mouse TRPC6 channel activation; Q61143; 310,000 tested, 0.13% active; AID 2550; HEK293-TRPC6 membrane potential dye fluorescence; stronger effect = higher value; B-score at 10 µM;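 active means B-score of the integrated fluorescence ratio above library mean plus 3 SD, and starting fluorescence ratio within library mean plus 5 SD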;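 further: higher score means more depolarization so channel activation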
TRPC4 act: activators of mouse TRPC4 channel. Q9QUQ5. HEK293 TRPC4beta/mu-opioid, Fluo4 calcium fluorescence; stronger effect = higher value. B-score at 10 µM. 310,000 tested, 0.49% active;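 active means B-score above 5 SD of library B-scores, and initial fluorescence ratio not above library mean plus 5 SD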;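 further: positive B-score marks a calcium rise read as TRPC4 activation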
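Incubation: 45 min room-temperature Fluo4 loading, 110 s read / System: HEK293 cells stably co-expressing mouse TRPC4beta and mu-opioid receptor / Signal: Fluo4 fluorescence, kinetic / Control set: buffer (low) and maximal DAMGO (high) / Measure: integrated baseline-normalised fluorescence ratio, converted to per-well B score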
TRPC6 inhibitor: mouse TRPC6 channel inhibition; Q61143; HEK293-TRPC6, membrane potential dye, ACh-evoked depolarization; stronger effect = lower value; B-score at 10 µM; 310,000 tested, 1.1% active; AID 2553;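 active means B-score under library mean minus 3 SD, initial fluorescence not abnormally high, positive integrated signal ratio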;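 further: B-score derived from integrated fluorescence ratio over the kinetic read; more negative B-score means stronger inhibition of depolarization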
TRPC4 sel inh 2: mouse TRPC4 off-target activity of TRPC6 inhibitors, second screen; 920 tested, 42% active; shares compounds with TRPC6 inhibitor; inhibition, % at 10 µM; HEK293 TRPC4/MOR, membrane potential dye fluorescence; channel activated by saturating DAMGO dose; AID 2776;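 active means compounds whose fluorescence signal differed from control wells by over 3 SD, either direction, in both duplicate plates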
TRPC4 spec: mouse TRPC4 off-target activity of TRPC6 inhibitors; 920 tested, 61% active; shares compounds with TRPC6 inhibitor; activity change, negative = inhibition, % at 10 µM; HEK293 TRPC4/mu-opioid, membrane potential fluorescence;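 active means rise or fall in signal beyond 3 SD of buffer-only wells in both replicate plates, either sign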;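 further: integrated kinetic ratio of fluorescence range over baseline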
HEK293 MPD ctr 2-1: parental HEK293 nonspecific activity of TRPC6 inhibitors, second screen; shares compounds with TRPC6 inhibitor; parental HEK293 membrane potential dye fluorescence; maximal acetylcholine challenge after compound addition; signal change vs control, % at 10 µM; 920 tested, 31% active; AID 2779;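 active means membrane potential signal moving either way by over 3 SD of the maximum-effect control, in both duplicate plates, meaning non-specific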
HEK293 MPD ctr-1: counter-screen for TRPC6 inhibitors: effect in parental HEK293 cells; shares compounds with TRPC6 inhibitor; membrane potential signal change, % at 10 µM; parental HEK293 membrane potential dye fluorescence; 920 tested, 60% active;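 active means membrane potential signal shifting up or down by more than 3 SD of buffer-only wells, on both duplicate plates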
HEK293 MPD ctr-2: counter-screen for TRPC6 modulators: effect in parental HEK293 cells; AID 488924; 2,400 tested, 51% active; membrane potential signal change, % at 10 µM; shares compounds with TRPC6 inhibitor; membrane potential dye fluorescence;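 active means membrane potential signal moves up or down beyond 5 SD from buffer-only wells, on both duplicate plates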
HEK293 MPD ctr 2-2: second counter-screen for TRPC6 modulators: effect in parental HEK293 cells; AID 488926; membrane potential dye fluorescence; after compound, maximal acetylcholine stimulation; 2,400 tested, 14% active; inhibition, % at 10 µM; shares compounds with TRPC6 inhibitor;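 active means membrane potential signal drops by more than 5 SD from the mean control signal, in both duplicate plates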;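 further: plate controls were acetylcholine ECmax control wells for no effect and buffer only wells for full effect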
TRPC4 ctr mod: tests whether TRPC6 modulators also affect mouse TRPC4; AID 488927; 2,400 tested, 69% active; percent change from control (negative = decrease, positive = increase), % at 10 µM; shares compounds with TRPC6 inhibitor; HEK293 TRPC4/mu-opioid, membrane potential fluorescence;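 active means membrane potential signal moved up or down beyond 5 SD of buffer control wells, in both duplicate plates, actives on both sides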;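 further: plate controls were assay buffer wells for no effect and DAMGO maximal-effect wells for full effect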
TRPC4 ctr inh 2: second check of whether TRPC6 modulators also affect mouse TRPC4 | inhibition, % at 10 µM | HEK293 TRPC4/mu-opioid, membrane potential dye fluorescence; stimulated with maximal-effect DAMGO | AID 488928 | 2,400 tested, 55% active | shares compounds with TRPC6 inhibitor;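 active means drop in membrane potential signal beyond 5 SD of the control wells in both duplicate plates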;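 further: TRPC4 counter screen for TRPC6 hits run under conditions tuned for TRPC6 not TRPC4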
TRPC6 inh conf: confirmation of mouse TRPC6 inhibitors; shares compounds with TRPC6 inhibitor; 3,300 tested, 43% active; inhibition, % at 10 µM; AID 488960; HEK293-TRPC6, membrane potential dye, ACh-evoked depolarization;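 active means fluorescence ratio falls more than 5 SD below the full-stimulation control mean, in both duplicate runs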;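 further: integrated fluorescence ratio of peak minus minimum over baseline after agonist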
TRPC6 act confirm: mouse TRPC6 activator confirmation. shares compounds with TRPC6 inhibitor. HEK293-TRPC6 membrane potential dye fluorescence, FDSS. activation, % at 10 µM. 2,800 tested, 11% active;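 active means ratio signal rise beyond 5 SD above unstimulated control wells' mean, seen in both duplicate runs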;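 further: plate controls were buffer EC0 wells for no effect and acetylcholine ECmax response for full effect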
Starred values were filed as active, the others as inactive.

Screening Cc1ccc(N=Nc2c(N)[nH]n3c(=O)cc(-c4ccccc4)nc23)cc1 returned TRPC4 PAM inactive, TRPC4 inh inactive, TRPC6 activator inactive, TRPC4 act inactive, TRPC6 inhibitor -8.6*, TRPC4 sel inh 2 52%*, TRPC4 spec -17%*, HEK293 MPD ctr 2-1 inactive, HEK293 MPD ctr-1 -220%*, TRPC6 inh conf 79%* and TRPC6 act confirm inactive.
Screening NC(=O)c1ccccc1OCC(=O)N1CCc2ccccc2C1 returned Platelet DG rel -2, TRPC4 PAM inactive, TRPC4 inh inactive, TRPC6 activator inactive, TRPC4 act inactive and TRPC6 inhibitor inactive.
`COc1ccc(-c2nc3n(c2C)Cc2ccccc2-3)cc1` gave Platelet DG rel 0, TRPC4 PAM inactive, TRPC4 inh inactive, TRPC6 activator inactive, TRPC4 act inactive, TRPC6 inhibitor -6.2*, HEK293 MPD ctr-2 -70%*, HEK293 MPD ctr 2-2 inactive, TRPC4 ctr mod -14%*, TRPC4 ctr inh 2 52%*, TRPC6 inh conf inactive and TRPC6 act confirm inactive.
For O=c1c2cc(Cl)ccc2nc(-c2ccccc2)n1O the results were Platelet DG rel 7, TRPC4 PAM inactive, TRPC4 inh inactive, TRPC6 activator inactive, TRPC4 act inactive and TRPC6 inhibitor inactive.
For CCN(CC)c1ccc(C=C2C(=O)OC3(CCCCC3)OC2=O)cc1 the results were Platelet DG rel -2, TRPC4 PAM inactive, TRPC4 inh inactive, TRPC6 activator 59*, TRPC4 act inactive, TRPC6 inhibitor inactive, HEK293 MPD ctr-2 724%*, HEK293 MPD ctr 2-2 inactive, TRPC4 ctr mod 162%*, TRPC4 ctr inh 2 inactive, TRPC6 inh conf inactive and TRPC6 act confirm 188%*.
Screening c1ccc2[nH]c(NCc3ccc4c(c3)OCO4)nc2c1 returned Platelet DG rel 0, TRPC4 PAM inactive, TRPC4 inh inactive, TRPC6 activator inactive, TRPC4 act inactive and TRPC6 inhibitor inactive.
`N=c1c(-c2nc3ccccc3[nH]2)cc(C(=O)c2cccs2)nn1-c1ccccc1` gave Platelet DG rel 1, TRPC4 PAM inactive, TRPC4 inh inactive, TRPC6 activator inactive, TRPC4 act inactive, TRPC6 inhibitor -7.7*, TRPC4 sel inh 2 58%*, TRPC4 spec -14%*, HEK293 MPD ctr 2-1 inactive, HEK293 MPD ctr-1 -179%*, TRPC6 inh conf 68%* and TRPC6 act confirm inactive.
CCOc1ccc(NC(=S)NCc2ccc3[nH]c(C)cc3c2)cc1 was read as Platelet DG rel 9, TRPC4 PAM inactive, TRPC4 inh inactive, TRPC6 activator inactive, TRPC4 act inactive, TRPC6 inhibitor -8.1*, TRPC4 sel inh 2 inactive, TRPC4 spec -9.5%*, HEK293 MPD ctr 2-1 inactive, HEK293 MPD ctr-1 -150%*, TRPC6 inh conf inactive and TRPC6 act confirm inactive.
For C/C(=N\NC(=O)c1ccccc1O)C1C(=O)c2ccccc2C1=O the results were Platelet DG rel 7, TRPC4 PAM inactive, TRPC4 inh inactive, TRPC6 activator inactive, TRPC4 act inactive, TRPC6 inhibitor -5.5*, HEK293 MPD ctr-2 inactive, HEK293 MPD ctr 2-2 inactive, TRPC4 ctr mod -16%*, TRPC4 ctr inh 2 inactive, TRPC6 inh conf inactive and TRPC6 act confirm inactive.
Nc1ccc(/C=C/C(=O)c2cccs2)cc1 was read as Platelet DG rel 6, TRPC4 PAM inactive, TRPC4 inh inactive, TRPC6 activator 81*, TRPC4 act 92*, TRPC6 inhibitor inactive, HEK293 MPD ctr-2 active, HEK293 MPD ctr 2-2 active, TRPC4 ctr mod 291%*, TRPC4 ctr inh 2 76%* and TRPC6 act confirm 543%*.
CCOc1ccc(OCc2nnc(SCC(=O)NC3CCS(=O)(=O)C3)n2-c2ccc(Cl)cc2)cc1 (stereo unspecified) was read as Platelet DG rel -1, TRPC4 PAM inactive, TRPC4 inh inactive, TRPC6 activator inactive, TRPC4 act inactive and TRPC6 inhibitor inactive.
Screening Cc1nn(C)c(C)c1CN(Cc1nc(CCC(C)C)no1)C(C)C returned Platelet DG rel 1, TRPC4 PAM inactive, TRPC4 inh inactive, TRPC6 activator inactive, TRPC4 act inactive and TRPC6 inhibitor inactive.
`Cc1sc2ncnc(N3CCCCC3)c2c1C` gave Platelet DG rel -3, TRPC4 PAM inactive, TRPC4 inh inactive, TRPC6 activator inactive, TRPC4 act inactive and TRPC6 inhibitor inactive.
`O=C(NNC(=S)NC(=O)c1ccc(Br)cc1)c1ccc([N+](=O)[O-])cc1` gave Platelet DG rel -7, TRPC4 PAM inactive, TRPC4 inh inactive, TRPC6 activator inactive, TRPC4 act inactive and TRPC6 inhibitor inactive.

From PubChem BioAssay
